Most compounds without a hit are left out; they make up all but 2.3% or so of the library.
TRPC4 potent: positive allosteric modulators of TRPC4, primary screen, cell-based, mouse TRPC4beta, HEK293 mu-opioid, Fluo-4 calcium. AID 2227, 2009. Short transient receptor potential channel 4 (Mus musculus), Q9QUQ5. hit rate 0.42% among 310,000. B-score at 10 µM. DAMGO EC20, Fluo-4 Ca2+ flux; stronger effect = higher value;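 active = B-score of calcium response area above 5 SD of library B-scores, with initial fluorescence ratio within 5 SD of library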;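 note: B-score of integrated fluorescence ratio over time as area under calcium response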
TRPC6 activator: mouse TRPC6 channel activators, primary screen, cell-based, HEK293, membrane potential dye. Short transient receptor potential channel 6 (Mus musculus), Q61143. HEK293-TRPC6 membrane potential dye fluorescence; stronger effect = higher value. B-score at 10 µM. hit rate 0.13% among 310,000. AID 2550, 2010;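 active = B-score of the integrated fluorescence ratio above library mean plus 3 SD, and starting fluorescence ratio within library mean plus 5 SD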;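 note: higher score means more depolarization so channel activation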
TRPC4 act: activators of mouse TRPC4 channel, primary screen, Fluo4 calcium, HEK293 TRPC4beta/mu-opioid cells; Fluo4 calcium fluorescence; stronger effect = higher value; B-score at 10 µM; hit rate 0.49% among 310,000; AID 2237, 2010;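 active = B-score above 5 SD of library B-scores, and initial fluorescence ratio not above library mean plus 5 SD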;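 note: positive B-score marks a calcium rise read as TRPC4 activation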
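System: HEK293 cells stably co-expressing mouse TRPC4beta and mu-opioid receptor; Schedule: Fluo4 dye loading 45 min at room temperature, 110 s recording; Detection: Fluo4 fluorescence, kinetic; Evaluation: B-scored integrated calcium fluorescence ratio; Controls: buffer (low) and maximal DAMGO (high).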
TRPC6 inh: mouse TRPC6 channel inhibitors, primary screen, cell-based, HEK293, membrane potential dye. Short transient receptor potential channel 6 (Mus musculus), Q61143. ACh-evoked depolarization; stronger effect = lower value. B-score at 10 µM. hit rate 1.1% among 310,000;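 active = B-score under library mean minus 3 SD, initial fluorescence not abnormally high, positive integrated signal ratio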;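 note: B-score derived from integrated fluorescence ratio over the kinetic read; more negative B-score means stronger inhibition of depolarization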
TRPC4 block: inhibitors of mouse TRPC4 channel, primary screen, Fluo4 calcium, HEK293 TRPC4beta/mu-opioid cells; DAMGO-evoked Fluo4 calcium flux; stronger effect = lower value; B-score at 10 µM; hit rate 0.39% among 300,000; Short transient receptor potential channel 4 (Mus musculus), Q9QUQ5;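 active = B-score over 3 SD under the library average, no early fluorescence shift, positive overall ratio signal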
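System: stable TRPC4beta/mu-opioid receptor HEK293 cells; Dosing: single-point compound dosing; Measured by: Fluo4 Ca2+ flux fluorescence; Read-out basis: per-well B score of integrated baseline-normalized Fluo4 ratio.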
TRPC4 spec 2: second selectivity test of TRPC6 inhibitors: effect on mouse TRPC4. shares compounds with TRPC6 inh. HEK293 TRPC4/MOR, membrane potential dye fluorescence; channel activated by saturating DAMGO dose. inhibition, % at 10 µM. hit rate 42% among 920;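 active = compounds whose fluorescence signal differed from control wells by over 3 SD, either direction, in both duplicate plates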
TRPC4 spec: mouse TRPC4 modulation by TRPC6 hits, confirmation, selectivity assay for TRPC6 inhibitor project, cell-based, HEK293 TRPC4/mu-opioid, membrane potential dye. hit rate 61% among 920. activity change, negative = inhibition, % at 10 µM. membrane potential fluorescence. shares compounds with TRPC6 inh;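 active = rise or fall in signal beyond 3 SD of buffer-only wells in both replicate plates, either sign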;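 note: integrated kinetic ratio of fluorescence range over baseline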
HEK293 MPD ctr 2-1: nonspecific membrane potential effects, parental HEK293, confirmation, counter-screen for TRPC6 inhibitor project, cell-based, second counter screen. signal change vs control, % at 10 µM. hit rate 31% among 920. shares compounds with TRPC6 inh. AID 2779, 2010. parental HEK293 membrane potential dye fluorescence; maximal acetylcholine challenge after compound addition;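 active = membrane potential signal moving either way by over 3 SD of the maximum-effect control, in both duplicate plates, meaning non-specific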
HEK293 MPD ctr-1: membrane potential modulation in parental HEK293, confirmation, counter-screen for TRPC6 inhibitor project, cell-based; AID 2780, 2010; parental HEK293 membrane potential dye fluorescence; membrane potential signal change, % at 10 µM; hit rate 60% among 920; shares compounds with TRPC6 inh;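 active = membrane potential signal shifting up or down by more than 3 SD of buffer-only wells, on both duplicate plates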
HEK293 MPD ctr-2: parental HEK293 membrane potential modulation, confirmation, counter-screen for TRPC6 modulator project, cell-based; shares compounds with TRPC6 inh; membrane potential dye fluorescence; membrane potential signal change, % at 10 µM; hit rate 51% among 2,400; AID 488924, 2010;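 active = membrane potential signal moves up or down beyond 5 SD from buffer-only wells, on both duplicate plates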
HEK293 MPD ctr 2-2: second counter-screen for TRPC6 modulators: effect in parental HEK293 cells; shares compounds with TRPC6 inh; membrane potential dye fluorescence; after compound, maximal acetylcholine stimulation; inhibition, % at 10 µM; hit rate 14% among 2,400; AID 488926;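 active = membrane potential signal drops by more than 5 SD from the mean control signal, in both duplicate plates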;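 note: plate controls were acetylcholine ECmax control wells for no effect and buffer only wells for full effect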
TRPC4 ctr mod: TRPC4 modulation by TRPC6 hit compounds, confirmation, selectivity assay for TRPC6 modulator project, cell-based, HEK293 TRPC4/mu-opioid, membrane potential dye, mouse; membrane potential fluorescence; shares compounds with TRPC6 inh; percent change from control (negative = decrease, positive = increase), % at 10 µM; hit rate 69% among 2,400;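 active = membrane potential signal moved up or down beyond 5 SD of buffer control wells, in both duplicate plates, actives on both sides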;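 note: plate controls were assay buffer wells for no effect and DAMGO maximal-effect wells for full effect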
TRPC4/MOR inh 2: second selectivity test of TRPC6 modulators against mouse TRPC4. inhibition, % at 10 µM. hit rate 55% among 2,400. HEK293 TRPC4/mu-opioid, membrane potential dye fluorescence; stimulated with maximal-effect DAMGO. shares compounds with TRPC6 inh;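 active = drop in membrane potential signal beyond 5 SD of the control wells in both duplicate plates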;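 note: TRPC4 counter screen for TRPC6 hits run under conditions tuned for TRPC6 not TRPC4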
TRPC6 block conf: mouse TRPC6 channel inhibitors, confirmation, HEK293 cells, membrane potential dye, duplicate | hit rate 43% among 3,300 | ACh-evoked depolarization | shares compounds with TRPC6 inh | inhibition, % at 10 µM;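 active = fluorescence ratio falls more than 5 SD below the full-stimulation control mean, in both duplicate runs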;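 note: integrated fluorescence ratio of peak minus minimum over baseline after agonist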
TRPC6 act confirm: mouse TRPC6 channel activators, confirmation, HEK293 cells, membrane potential dye, duplicate | hit rate 11% among 2,800 | shares compounds with TRPC6 inh | activation, % at 10 µM | HEK293-TRPC6 membrane potential dye fluorescence, FDSS | AID 488961, 2010;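 active = ratio signal rise beyond 5 SD above unstimulated control wells' mean, seen in both duplicate runs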;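 note: plate controls were buffer EC0 wells for no effect and acetylcholine ECmax response for full effect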
* = called active by the depositor.

Results for CC(O)CNc1ccc([N+](=O)[O-])c2cccnc12 (centres undefined) ?
TRPC4 potent: inactive; TRPC6 activator: inactive; TRPC4 act: inactive; TRPC6 inh: inactive; TRPC4 block: inactive

How did Cn1c(=O)c2c(nc(N/N=C/c3c(O)n(-c4ccccc4)c(=S)[nH]c3=O)n2C)n(C)c1=O do in these assays?
TRPC4 potent: inactive; TRPC6 activator: inactive; TRPC4 act: inactive; TRPC6 inh: inactive; TRPC4 block: inactive

How did CCOP(=S)(NN(Cc1ccccc1)C(=O)c1ccccc1)OCC do in these assays?
TRPC4 potent: inactive; TRPC6 activator: inactive; TRPC4 act: inactive; TRPC6 inh: inactive; TRPC4 block: inactive

How did Cc1ccc2c(c1)C1CN(C)CCC1N2C(=O)c1cccnc1Cl (centres undefined) do in these assays?
TRPC4 potent: inactive; TRPC6 activator: inactive; TRPC4 act: inactive; TRPC6 inh: inactive; TRPC4 block: inactive

Results for O=C(c1ccc(C(F)(F)F)cc1)C1CCCN(C2CCSCC2)C1 (centres undefined) ?
TRPC4 potent: inactive; TRPC6 activator: inactive; TRPC4 act: inactive; TRPC6 inh: -7.75*; TRPC4 block: inactive; TRPC4 spec 2: inactive; TRPC4 spec: 14.6%*; HEK293 MPD ctr 2-1: inactive; HEK293 MPD ctr-1: 8.5%*; TRPC6 block conf: inactive

What do the screens show for `Clc1cccc(N2CCNCC2)c1Cl`?
TRPC4 potent: inactive; TRPC6 activator: inactive; TRPC4 act: inactive; TRPC6 inh: -8.96*; TRPC4 block: inactive; TRPC4 spec 2: 72.5%*; TRPC4 spec: -0.4%*; HEK293 MPD ctr 2-1: inactive; HEK293 MPD ctr-1: 1.9%*; TRPC6 block conf: 55.5%*; TRPC6 act confirm: inactive

How did CCOC(=O)C1CCN(C=C2C(=O)N(C)C(=S)N(C)C2=O)CC1 do in these assays?
TRPC4 potent: inactive; TRPC6 activator: inactive; TRPC4 act: inactive; TRPC6 inh: -9.72*; TRPC4 block: inactive; TRPC4 spec 2: inactive; TRPC4 spec: inactive; HEK293 MPD ctr 2-1: inactive; HEK293 MPD ctr-1: inactive; TRPC6 block conf: inactive; TRPC6 act confirm: inactive

Results for O=C(Cn1ncn2c(cc3cc(F)ccc32)c1=O)N1CCC2(CC1)OCCO2 ?
TRPC4 potent: inactive; TRPC6 activator: inactive; TRPC4 act: inactive; TRPC6 inh: inactive; TRPC4 block: inactive

What do the screens show for `CCCCn1c(N)c(C(=O)NCCN2CCOCC2)c2nc3ccccc3nc21`?
TRPC4 potent: inactive; TRPC6 activator: inactive; TRPC4 act: inactive; TRPC6 inh: inactive; TRPC4 block: inactive

What do the screens show for `CCOC(=O)c1c(N)n(CCN2CCCCC2)c2nc3ccccc3nc12`?
TRPC4 potent: inactive; TRPC6 activator: inactive; TRPC4 act: inactive; TRPC6 inh: -5.87*; TRPC4 block: inactive; HEK293 MPD ctr-2: -135.0%*; HEK293 MPD ctr 2-2: inactive; TRPC4 ctr mod: -28.0%*; TRPC4/MOR inh 2: 56.0%*; TRPC6 block conf: 56.5%*; TRPC6 act confirm: inactive

What do the screens show for `OCC[n+]1c2ccccc2nc2ccc(N3CCOCC3)cc21`?
TRPC4 potent: inactive; TRPC6 activator: inactive; TRPC4 act: inactive; TRPC6 inh: -10*; TRPC4 block: inactive; HEK293 MPD ctr-2: -273.5%*; HEK293 MPD ctr 2-2: 104.0%*; TRPC4 ctr mod: -47.0%*; TRPC4/MOR inh 2: 72.0%*; TRPC6 block conf: 82.0%*; TRPC6 act confirm: inactive

Results for CCCCCSc1cc(OC)c(CCN(C)C)cc1OC ?
TRPC4 potent: inactive; TRPC6 activator: inactive; TRPC4 act: inactive; TRPC6 inh: -5.3*; TRPC4 block: inactive; HEK293 MPD ctr-2: inactive; HEK293 MPD ctr 2-2: inactive; TRPC4 ctr mod: inactive; TRPC4/MOR inh 2: 51.5%*; TRPC6 block conf: 49.5%*; TRPC6 act confirm: inactive

What do the screens show for `Cc1cccc(CCNCc2cc3cc(C)cc(C)c3[nH]c2=O)c1`?
TRPC4 potent: inactive; TRPC6 activator: inactive; TRPC4 act: inactive; TRPC6 inh: -5.92*; TRPC4 block: inactive; HEK293 MPD ctr-2: inactive; HEK293 MPD ctr 2-2: 65.0%*; TRPC4 ctr mod: -18.0%*; TRPC4/MOR inh 2: 93.5%*; TRPC6 block conf: 82.0%*; TRPC6 act confirm: inactive
